In ChEMBL document CHEMBL3421528, “Synthesis and evaluation of fluorinated fingolimod (FTY720) analogues for sphingosine-1-phosphate receptor molecular imaging by positron emission tomography” (J Med Chem, 2015):

Experiments:
[1] = molecular target: Sphingosine 1-phosphate receptor 1 (Homo sapiens) (UniProt P21453); assay: Agonist activity at human S1P1 receptor overexpressed in CHO cells assessed as p44/42 MAPK phosphorylation at 1 uM by Western blot analysis; assay type: cell-based; settings: TDE = time-dependent effect
Method in brief: (§1)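 Stably transfected CHO cells overexpressing human S1P1 or S1P3 receptor, serum-starved overnight, then stimulated with test compounds alongside S1P in the same experiment for the indicated times. Cells lysed and lysates resolved on 12% SDS-PAGE gels for Western blot read-out.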

[2] = molecular target: Sphingosine 1-phosphate receptor 3 (Homo sapiens) (UniProt Q99500); assay: Agonist activity at human S1P3 receptor overexpressed in CHO cells assessed as p44/42 MAPK phosphorylation at 1 uM by Western blot analysis; assay type: cell-based; settings: TDE = time-dependent effect; method in brief: as §1
[3] = tested on: Blood; assay: Drug uptake in wild type C57BL/6 mouse blood at 400 KBq/g, iv measured at 90 mins by PET analysis; assay type: ADME, organism-based; settings: in vivo, 1.5 h
Method in brief: (§2)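 Male C57BL/6 wild-type mice, 13 weeks old, 21−26 g (n = 4), anaesthetised with isoflurane/O₂. 18F tracer given as a tail-vein bolus of 400 kBq/g in 100 μL, flushed with 100 μL saline. Dynamic list-mode PET was acquired, with CT-defined volumes of interest over the organs. Uptake was expressed as counts/mL in the VOI divided by total mouse counts ×100 (%ID/mL). Time-activity curves ran 0−90 min p.i.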

[4] = tested on: Lung; assay: Drug uptake in wild type C57BL/6 mouse lung at 400 KBq/g, iv measured at 20 mins by PET/CT analysis; assay type: ADME, organism-based; settings: in vivo; method in brief: as §2
[5] = tested on: Liver; assay: Drug uptake in wild type C57BL/6 mouse liver at 400 KBq/g, iv measured at 10 mins by PET/CT analysis; assay type: ADME, organism-based; settings: in vivo; method in brief: as §2
[6] = tested on: Kidney; assay: Drug uptake in wild type C57BL/6 mouse kidney at 400 KBq/g, iv measured at 90 mins by PET/CT analysis; assay type: ADME, organism-based; settings: in vivo, 1.5 h; method in brief: as §2
[7] = tested on: Lung; assay: Drug uptake in wild type C57BL/6 mouse lung at 400 KBq/g, iv measured at 90 mins by PET/CT analysis; assay type: ADME, organism-based; settings: in vivo, 1.5 h; method in brief: as §2
[8] = Drug uptake in wild type C57BL/6 mouse myocardium at 400 KBq/g, iv measured at 10 mins by PET/CT analysis; assay type: ADME, organism-based; settings: in vivo; method in brief: as §2
[9] = tested on: Spleen; assay: Drug uptake in wild type C57BL/6 mouse spleen at 400 KBq/g, iv measured at 10 mins by PET/CT analysis; assay type: ADME, organism-based; settings: in vivo; method in brief: as §2
[10] = tested on: Bone; assay: Drug uptake in wild type C57BL/6 mouse bone at 400 KBq/g, iv measured at 90 mins by PET/CT analysis; assay type: ADME, organism-based, Bone element; settings: in vivo, 1.5 h; method in brief: as §2
[11] = tested on: Mus musculus; assay: Drug uptake in wild type C57BL/6 mouse body parts at 400 KBq/g, iv measured at 90 mins by PET/CT analysis; assay type: ADME, organism-based; settings: in vivo, 1.5 h; method in brief: as §2
[12] = tested on: Serum; assay: Metabolic stability in human serum assessed as retention time at 8.7 MBq at 37 degC after 90 mins by HPLC analysis; assay type: ADME, cell-free; settings: 1.5 h
Method in brief: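 Formulated 18F tracer (20 μL, 8.7 MBq) was added to 200 μL human serum and incubated at 37 °C. Samples were taken at 10, 30, 60 and 90 min and quenched in MeOH/CH₂Cl₂ 1:1. After centrifugation, supernatants were analysed by C18 radio-HPLC (10−90% CH₃CN/0.1% TFA gradient over 15 min, 1.0 mL/min, 254 nm).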

[13] = tested on: Spleen; assay: Drug uptake in wild type C57BL/6 mouse spleen at 400 KBq/g, iv measured at 30 mins by PET/CT analysis; assay type: ADME, organism-based; settings: in vivo, 0.5 h; method in brief: as §2
[14] = tested on: Mus musculus; assay: In vivo inhibition of S1P1 receptor in mouse assessed as peripheral blood WBC at 1.25 mg/kg, ip after 24 hrs by flow cytometric analysis (reference value: 8.94 +/- 0.59 10^6/ml); assay type: functional; settings: route intraperitoneal
[15] = tested on: Mus musculus; assay: In vivo inhibition of S1P1 receptor in mouse assessed as peripheral blood CD8+ cells at 1.25 mg/kg, ip after 24 hrs by flow cytometric analysis (reference value: 0.48 +/- 0.05 10^6/ml); assay type: functional; settings: route intraperitoneal
[16] = tested on: Mus musculus; assay: In vivo inhibition of S1P1 receptor in mouse assessed as peripheral blood B cells at 1.25 mg/kg, ip after 24 hrs by flow cytometric analysis (reference value: 4.72 +/- 0.53 10^6/ml); assay type: functional; settings: route intraperitoneal
[17] = tested on: Mus musculus; assay: In vivo inhibition of S1P1 receptor in mouse assessed as reduction of peripheral blood CD4+ cells at 1.25 mg/kg, ip after 24 hrs by flow cytometric analysis relative to control
[18] = tested on: Mus musculus; assay: In vivo inhibition of S1P1 receptor in mouse assessed as reduction of peripheral blood CD8+ cells at 1.25 mg/kg, ip after 24 hrs by flow cytometric analysis relative to control; assay type: functional; settings: in the assay text read “CD4+ cells” for “CD8+ cells”, route intraperitoneal
Method in brief: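 Compound given intraperitoneally at 1.25 mg/kg in 0.9% NaCl (0.2 mg/mL); blood taken retro-orbitally into EDTA after 24 h. Lymphocytes counted by flow cytometry after red-cell lysis and compared with untreated mice. Mean ± SEM, n ≥ 3 independent experiments; p < 0.05 versus control.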

Sequence of Sphingosine 1-phosphate receptor 1 (Homo sapiens) (P21453 whole entry): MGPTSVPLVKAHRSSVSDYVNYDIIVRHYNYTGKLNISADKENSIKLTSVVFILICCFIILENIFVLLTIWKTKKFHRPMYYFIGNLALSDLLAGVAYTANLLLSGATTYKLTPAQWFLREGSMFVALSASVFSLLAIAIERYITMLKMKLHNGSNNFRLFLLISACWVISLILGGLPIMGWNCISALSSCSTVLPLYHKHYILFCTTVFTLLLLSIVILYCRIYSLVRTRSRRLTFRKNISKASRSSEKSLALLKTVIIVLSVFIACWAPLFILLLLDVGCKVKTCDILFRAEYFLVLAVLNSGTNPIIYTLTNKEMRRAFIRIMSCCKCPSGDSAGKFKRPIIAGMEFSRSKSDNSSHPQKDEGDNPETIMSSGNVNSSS
Sequence of Sphingosine 1-phosphate receptor 3 (Homo sapiens) (Q99500 whole entry): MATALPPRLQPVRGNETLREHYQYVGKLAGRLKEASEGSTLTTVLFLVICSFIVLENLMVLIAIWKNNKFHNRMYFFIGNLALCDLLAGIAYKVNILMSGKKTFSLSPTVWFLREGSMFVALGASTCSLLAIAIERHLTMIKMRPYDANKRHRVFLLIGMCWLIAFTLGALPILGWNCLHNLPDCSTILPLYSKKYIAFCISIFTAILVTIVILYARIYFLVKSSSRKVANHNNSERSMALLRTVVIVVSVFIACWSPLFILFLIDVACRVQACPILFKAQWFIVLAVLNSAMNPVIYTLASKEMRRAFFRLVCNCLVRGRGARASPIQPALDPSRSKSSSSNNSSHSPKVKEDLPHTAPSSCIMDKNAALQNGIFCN

| SMILES | Drug uptake [3] [%ID/ml] | Drug uptake [4] [%ID/ml] | Drug uptake [5] [%ID/ml] | Drug uptake [6] [%ID/ml] | Drug uptake [7] [%ID/ml] | Drug uptake [8] [%ID/ml] | Drug uptake [10] | Drug uptake [11] | Activity [1] | Activity [2] | Activity [14] [×10⁶ /ml] | Activity [15] [×10⁶ /ml] | Activity [16] [×10⁶ /ml] | inhibition in vivo at 1.25 mg/kg [18] [%] | also measured |
| --- | --- | --- | --- | --- | --- | --- | --- | --- | --- | --- | --- | --- | --- | --- | --- |
| CCCCCCCCCCCCC/C=C/[C@@H](O)[C@@H](N)COP(=O)(O)O | – | – | – | – | – | – | – | – | tde | tde | – | – | – | – | – |
| NC(CO)(CO)CCc1ccc(CCCCCC[18F])cc1 | 4 | 5 | 25 | 20 | 4 | 8 | Not Active | Not Active | – | – | – | – | – | – | Drug uptake [9]: 7 %ID/ml |
| NC(CO)(CO)CCc1ccc(CCCCCCCC[18F])cc1 | 4 | 6.4 | 25 | 20 | 4.8 | 8.6 | Not Active | Not Active | – | – | – | – | – | – | Retention_time [12]: 11.15 min; Drug uptake [13]: 7.8 %ID/ml |
| NC(CO)(CCc1ccc(CCCCCCCCF)cc1)COP(=O)(O)O (stereo not given) | – | – | – | – | – | – | – | – | tde | tde | 3.93 | 0.14 | 1.05 | – | inhibition in vivo at 1.25 mg/kg [17]: 89% |
| NC(CO)(CO)CCc1ccc(CCCCCCF)cc1 | – | – | – | – | – | – | – | – | – | – | 4.91 | 0.25 | 2.23 | 59 | – |
| NC(CO)(CO)CCc1ccc(CCCCCCCCF)cc1 | – | – | – | – | – | – | – | – | – | – | 3.04 | 0.03 | 1.03 | 95 | – |
